In brackets after ≈: the same amount, converted by molar mass.
Assays:
Assay type in all cases: functional
Staphylococcus aureus [1] = test: Antibacterial activity against Staphylococcus aureus ATCC 29213 assessed as inhibition of visible bacterial growth incubated for 24 hrs at 37 degC by broth microdilution method; details: ATCC 29213, 24 h
Method in brief: (§1)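 MICs were determined by broth microdilution against S. aureus strains maintained on Mueller Hinton agar (24 h, 37 °C). Final compound concentrations ranged from 0.39 to 100 μg/mL. Inoculum was 10^5 CFU/mL final per well, incubated 24 h at 37 °C. MIC was the lowest concentration preventing visible growth. Wells were run in triplicate and the experiment was repeated three times.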

Helicobacter pylori [2] = test: Bactericidal activity against Helicobacter pylori J99 assessed as compound concentration causing reduction in viable colony-forming units pre-incubated for 2 hrs followed by incubation at 37 degC under microaerophilic conditions for 72 hrs
Method in brief: (§2)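 H. pylori J99 came from 24 h cultures on Skirrow's medium (microaerobic, 37 °C) and was resuspended in brain heart infusion. Compound at 100 μg/mL final was mixed with 10^6 CFU/mL bacteria and held 2 h at 37 °C. Controls were BHI alone and amoxicillin at 10 μg/mL. Samples were serially 10-fold diluted in warm PBS and plated in triplicate on Skirrow's (72 h, 37 °C, microaerophilic). Kill was log10 CFU/mL (0 h) minus log10 CFU/mL (2 h).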

Helicobacter pylori [3] = test: Bactericidal activity against Helicobacter pylori J99 assessed as reduction in viable colony-forming units pre-incubated for 2 hrs followed by incubation at 37 degC under microaerophilic conditions for 72 hrs; method in brief: as §2
Staphylococcus aureus [4] = test: Antibacterial activity against Staphylococcus aureus isolated from tibial leg ulcer patient assessed as inhibition of visible bacterial growth incubated for 24 hrs at 37 degC by broth microdilution method; method in brief: as §1
Staphylococcus aureus [5] = test: Antibacterial activity against Staphylococcus aureus isolated from tibial osteomyelitis patient assessed as inhibition of visible bacterial growth incubated for 24 hrs at 37 degC by broth microdilution method; method in brief: as §1
Helicobacter pylori [6] = test: Bactericidal activity against Helicobacter pylori J99 assessed as reduction in viable colony-forming units pre-incubated for 2 hrs followed by incubation at 37 degC under microaerophilic conditions for 72 hrs relative to initial inoculum; method in brief: as §2

Compound | MIC (Staphylococcus aureus [1]) | Activity (Helicobacter pylori [2]) | log10CFU/ml (Helicobacter pylori [3]) | MIC (Staphylococcus aureus [4]) | MIC (Staphylococcus aureus [5]) | Activity (Helicobacter pylori [6])
COc1cc(O)c2c(O)c3c(c(-c4c(OC)cc5c(c4O)C(=O)c4c(O)cc(C)cc4C5=O)c2c1)CC(C)OC3=O (stereo unspecified) | 89.9 µM (≈ 50 µg/mL) | 179.8 µM | 0.42 | 89.9 µM (≈ 50 µg/mL) | 89.9 µM (≈ 50 µg/mL) | 
COc1cc(O)c2c(O)c3c(c(-c4c(OC)cc5c(c4O)C(=O)c4c(O)cc(C)c(OC)c4C5=O)c2c1)CC(C)OC3=O (stereo unspecified) | 10.7 µM (≈ 6.28 µg/mL) | 170.6 µM | 6 | 2.7 µM (≈ 1.58 µg/mL) | 10.7 µM (≈ 6.28 µg/mL) | >99.9%
CC1(C)S[C@@H]2[C@H](NC(=O)[C@H](N)c3ccc(O)cc3)C(=O)N2[C@H]1C(=O)O [AMOXICILLIN] |  | 274 µM | 0.51 |  |  | 
NC[C@H]1O[C@H](O[C@H]2[C@H](O)[C@@H](O[C@H]3O[C@H](CO)[C@@H](O)[C@H](N)[C@H]3O)[C@H](N)C[C@@H]2N)[C@H](O)[C@@H](O)[C@@H]1O [KANAMYCIN] | 8.3 µM (≈ 4.02 µg/mL) |  |  | 8.3 µM (≈ 4.02 µg/mL) | 8.3 µM (≈ 4.02 µg/mL) | 
